Data: ChEMBL document CHEMBL1128369, “Haloanilino derivatives of pyrimidines, purines, and purine nucleoside analogs: synthesis and activity against human cytomegalovirus” (J Med Chem, 1995)

Experiments:
HEL [1] = experiment: Inhibition of human CMV DNA synthesis in CMV-infected HEL cells.; format: functional, cell-based
How it was run: (§1)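 Dot-blot hybridization. HEL cells in MEM + 10% FCS infected with HCMV AD169 at about 1 pfu/cell for 60–90 min. Medium replaced by 3-fold drug dilutions (4–6 concentrations, duplicate wells) or DMSO. Incubated 48–96 h at 37 °C, 5% CO2. SDS/pronase lysates spotted on nitrocellulose, hybridized with 32P-labeled cloned viral DNA probe and counted. IC50 is 50% inhibition of viral DNA.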

HEL [2] = experiment: Inhibition against DNA of uninfected HEL cells by incorporation of [3H]TdR.; format: functional, cell-based; details: Homo sapiens
How it was run: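 About 1/3 confluent uninfected HEL monolayers in DMEM + 10% FCS, preincubated 24 h at 37 °C. Serial compound dilutions in DMSO (or DMSO alone) added to duplicate wells with [3H]thymidine 1 μCi/mL for 24 h. Cells lysed with 0.4 M NaOH, then 5% TCA precipitate collected on filters and counted. IC50 is 50% inhibition of incorporation.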

Nucleic Acid = experiment: Inhibitory activity against HCMV DNA polymerase in virus infected cells; format: functional, cell-based, Human betaherpesvirus 5
How it was run: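 HCMV DNA polymerase partially purified from HEL cells infected with AD169 (MOI 2, 3 days) by phosphocellulose and DEAE-cellulose chromatography. Assay buffer was 40 mM Tris-HCl pH 7.8 with 8 mM MgCl2, 100 mM KCl, 4 mM 2-mercaptoethanol, 0.1 mM dATP/dGTP/dCTP/[3H]dTTP and activated calf thymus DNA. Incubated 60 min at 37 °C; acid-precipitable counts measured. IC50 is the mean of duplicate experiments.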

HEL [3] = experiment: Inhibitory activity against HCMV DNA synthesis in virus infected cells; format: functional, cell-based; details: Homo sapiens; how it was run: as §1
HEL [4] = experiment: Concentration that inhibits HCMV yield by 90% relative to control cultures without drugs; format: functional; details: Homo sapiens
How it was run: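 HCMV AD169 infected HEL cells in 96-well plates at 0.1 pfu/cell for 30 min, washed twice, then given compound dilutions or DMSO diluent. Incubated 7 days at 37 °C. Cells scraped and sonicated. Progeny titered by end-dilution, in triplicate, 3- or 5-fold serial dilutions on fresh HEL cells, read after 14 days as the highest dilution with enumerable plaques.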

| IC50 (HEL [1]) [µM] | IC50 (Nucleic Acid) [µM] | IC50 (HEL [3]) [µM] | IC90 (HEL [4]) [µM] | Compound | IC50 (HEL [2]) [µM] |
| --- | --- | --- | --- | --- | --- |
| 45 |  |  |  | OCC(CO)OCn1cnc2c(O)nc(Nc3cc(Cl)cc(Cl)c3)nc21 | 41.7 |
| > 200 |  |  |  | Nc1nc(O)cc(Nc2cc(F)cc(Cl)c2)n1 | > 200 |
| > 200 |  |  |  | Oc1cc(Nc2cc(F)cc(F)c2)nc(O)n1 | > 200 |
| 12 | 330 | 12 |  | Oc1[nH]c(Nc2ccc(Cl)c(Cl)c2)nc2ncnc1-2 | 60 |
| > 200 |  |  |  | Oc1cc(Nc2ccc(Cl)c(F)c2)nc(O)n1 | > 200 |
| 15.1 |  |  |  | OC[C@H]1O[C@@H](n2cnc3c(O)nc(Nc4cc(Cl)cc(Cl)c4)nc32)C[C@@H]1O | 13 |
| > 200 |  |  |  | Oc1cc(Nc2cc(F)cc(Cl)c2)nc(O)n1 | > 200 |
| 12.5 |  |  |  | OCCOCn1cnc2c(Cl)nc(Nc3cc(Cl)cc(Cl)c3)nc21 | 14.4 |
| 7.9 |  |  |  | OC[C@H]1O[C@@H](n2cnc3c(Cl)nc(Nc4cc(Cl)cc(Cl)c4)nc32)C[C@@H]1O | 3.4 |
| 4.7 |  |  | 18 | Nc1nc(Cl)cc(Nc2cc(Cl)cc(Cl)c2)n1 | 32 |
| 40 | 45 | 40 |  | Oc1cc(Nc2ccc(Cl)c(Cl)c2)nc(O)n1 | > 200 |
| > 200 |  |  |  | Oc1cc(Nc2ccc(F)c(F)c2)nc(O)n1 | > 200 |
| 8 | 250 | 8 | 16.8 | Nc1[nH]c(Nc2cc(Cl)cc(Cl)c2)nc2ncnc1-2 | 40 |
| 0.5 |  |  | 2.1 | Nc1nc2c(ncn2COC(CO)CO)c(=O)[nH]1 [GANCICLOVIR] | 7 |
| 115 |  |  |  | Nc1nc(O)cc(Nc2ccc(F)c(F)c2)n1 | > 200 |
| 7.9 |  |  |  | Nc1nc(Nc2cc(Cl)cc(Cl)c2)nc2c1ncn2COCCO | 1.4 |
| 70 |  |  |  | Nc1nc(O)cc(Nc2ccc(Cl)c(F)c2)n1 | 165 |
| 47.9 |  |  |  | Nc1nc(Nc2cc(Cl)cc(Cl)c2)nc2c1ncn2COC(CO)CO | 5 |
| 33 | 140 | 33 | 56 | Oc1[nH]c(Nc2cc(Cl)cc(Cl)c2)nc2ncnc1-2 | 400 |
| 25 | 65 | 25 | 69 | Oc1cc(Nc2cc(Cl)cc(Cl)c2)nc(O)n1 | 100 |
| 5 |  |  |  | Nc1[nH]c(Nc2ccc(Cl)c(Cl)c2)nc2ncnc1-2 | 3.4 |
| 9.1 | 150 | 9.1 | 8.7 | Nc1nc(Cl)cc(Nc2ccc(Cl)c(Cl)c2)n1 | 31 |
| 20 |  |  |  | Nc1nc(O)cc(Nc2ccc(F)c(Cl)c2)n1 | 110 |
| 28 | 175 | 28 | 91 | Nc1nc(O)cc(Nc2cc(Cl)cc(Cl)c2)n1 | 95 |
| 8.6 |  |  |  | Nc1nc(Nc2cc(Cl)cc(Cl)c2)nc2c1ncn2[C@H]1C[C@H](O)[C@@H](CO)O1 | 0.5 |
| 15.2 |  |  |  | OCCOCn1cnc2c(O)nc(Nc3cc(Cl)cc(Cl)c3)nc21 | 14 |
| 140 |  |  |  | Oc1cc(Nc2ccc(F)c(Cl)c2)nc(O)n1 | > 200 |
| 63 |  |  |  | Nc1nc(O)cc(Nc2cc(F)cc(F)c2)n1 | > 200 |
| 25 | 360 | 25 |  | Nc1nc(O)cc(Nc2ccc(Cl)c(Cl)c2)n1 | 32 |

| Compound | IC50 (HEL [1]) [µM] | IC50 (Nucleic Acid) [µM] | IC50 (HEL [3]) [µM] | IC90 (HEL [4]) [µM] | IC50 (HEL [2]) [µM] |
| --- | --- | --- | --- | --- | --- |
| O=C(O)P(=O)(O)O [FOSCARNET SODIUM] | 15.5 |  |  |  |  |
